# This is a sample that favours compounds with a hit; in the whole collection about 5.8% have one here.
# Pf Dd2 growth: P. falciparum Dd2 growth inhibitors, primary screen, SYBR Green fluorescence, single dose replicates. 72 h; active compounds read low. 94,000 tested, 2.3% active. AID 1159554, 2015. activity change, % at 10 µM; in the data active means activity change below about -80%; inconclusive means no clear call, values can overlap the other calls
# T cruzi growth-1: T. cruzi intracellular proliferation inhibitors, primary screen, cell-based, beta-gal Tulahuen parasites, NIH3T3 host, luminescence; T. cruzi beta-gal in NIH3T3, GalScreen luminescence, 90 h; inhibition, % at 8.34 µM; 77,000 tested, 5.9% active;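 active means mean inhibition above about 93%, with at least 55% of replicates each passing it, limit read from the data, passing the limit was not always enough; inconclusive means only one of those two conditions holds; inactive means neither condition holds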
# KDM4C inh: inhibitors of GASC-1 (KDM4C) histone demethylase, primary screen, biochemical, single concentration HTS; Lysine-specific demethylase 4C (Homo sapiens), Q9H3R0; GST-KDM4C 2-372, H3K9me3 peptide, LANCE TR-FRET; inhibition, % at 12.5 µM; 96,000 tested, 0.15% active;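 active means mean replicate inhibition above about 25%, with at least 55% of replicates also reaching it, limit read from the data, passing the limit was not always enough; inconclusive means only one of those two conditions met; inactive means neither condition met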
# Target sequence (Q9H3R0 2-372 limits assumed): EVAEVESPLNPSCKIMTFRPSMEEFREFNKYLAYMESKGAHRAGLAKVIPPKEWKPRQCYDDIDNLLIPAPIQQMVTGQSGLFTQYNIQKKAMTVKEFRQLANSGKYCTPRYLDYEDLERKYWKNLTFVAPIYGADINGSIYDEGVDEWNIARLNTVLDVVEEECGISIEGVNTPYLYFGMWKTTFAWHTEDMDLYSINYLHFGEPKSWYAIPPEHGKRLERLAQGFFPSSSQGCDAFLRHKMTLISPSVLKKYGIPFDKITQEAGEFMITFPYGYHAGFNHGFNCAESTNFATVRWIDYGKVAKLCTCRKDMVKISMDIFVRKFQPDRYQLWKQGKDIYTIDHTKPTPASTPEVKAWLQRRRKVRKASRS
#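 System – N-terminal GST-fused human GASC-1 (KDM4C) fragment, residues 2-372 · Input – enzyme final amount 10 nM · Technique – LANCE TR-FRET, Eu antibody, ULight-streptavidin, EDTA, ex 340 nm, em 618/671 nm · Medium – HEPES buffer, pH 7.5, plus ascorbate · Incubation – enzyme reaction 30 min, then detection 60 min, both room temperature · Reagent – H3K9me3 peptide with Fe(II)/2OG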
# IDH1 R132H inh: inhibitors of IDH1 R132H reductase, primary screen, biochemical, plate reader, single point; 70,000 tested, 0.18% active; AID 624101, 2012; inhibition, % at 10 µM; diaphorase/resazurin fluorescence, 60 min; Isocitrate dehydrogenase [NADP] cytoplasmic (Homo sapiens), O75874; in the data active means inhibition above about 34%; inconclusive means no clear call, values can overlap the other calls; inactive means below about 11%;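 further: 0% = DMSO and 100% = no enzyme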
# Target sequence (O75874 whole entry R132H): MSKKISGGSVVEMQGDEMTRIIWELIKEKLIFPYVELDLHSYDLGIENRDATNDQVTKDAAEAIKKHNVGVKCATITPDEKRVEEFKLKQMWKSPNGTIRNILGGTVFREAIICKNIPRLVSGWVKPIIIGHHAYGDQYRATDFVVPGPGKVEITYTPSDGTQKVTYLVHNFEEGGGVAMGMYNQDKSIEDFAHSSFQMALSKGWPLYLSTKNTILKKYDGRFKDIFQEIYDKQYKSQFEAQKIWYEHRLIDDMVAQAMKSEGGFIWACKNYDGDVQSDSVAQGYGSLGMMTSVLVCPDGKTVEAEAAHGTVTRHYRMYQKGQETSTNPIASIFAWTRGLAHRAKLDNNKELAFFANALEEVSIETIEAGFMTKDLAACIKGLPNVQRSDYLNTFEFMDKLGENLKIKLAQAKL
# T cruzi growth-2: T. cruzi intracellular proliferation inhibitors, confirmation, cell-based, NIH3T3 host, beta-gal parasite, luminescence, cherry-pick; T. cruzi beta-gal in NIH3T3, GalScreen luminescence, 90 h; 5,600 tested, 72% active; shares compounds with T cruzi growth-1; inhibition, % at 8.35 µM; AID 651739, 2012;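 active means mean replicate inhibition above about 95% and at least 55% of replicates individually reaching it, limit read from the data; inconclusive means only one of the two criteria is met; inactive means neither criterion is met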
# T cruzi growth-3: inhibitors of intracellular T. cruzi replication, confirmation, NIH3T3 host cells, beta-gal parasites, cherry-pick, set 2 | shares compounds with T cruzi growth-1 | T. cruzi beta-gal in NIH3T3, GalScreen luminescence, 90 h | inhibition, % at 2.09 µM | 5,600 tested, 21% active | AID 651740, 2012;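 active means mean inhibition above about 95%, with at least 55% of replicates also reaching it, limit read from the data; inconclusive means meets just one of the two conditions; inactive means meets neither condition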;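 further: plate controls were neutral control median for no effect and positive control median for full effect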
# 3T3 cytotox: cytotoxicity in mouse NIH/3T3 fibroblasts, confirmation, cytotoxicity control for T. cruzi proliferation inhibitor project, cell-based, cherry-pick, single point; shares compounds with T cruzi growth-1; NIH/3T3 viability, CellTiter-Glo ATP luminescence, 90 h; cytotoxicity (signal decrease), % at 8.35 µM; 5,600 tested, 14% active;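 active means mean signal decrease across replicates above about 35% based on untreated-well scatter, with enough replicates individually passing, limit read from the data; inconclusive means no rule stated though some were filed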;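 further: 0% = median of neutral control wells and 100% = median of positive control wells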
# NIH3T3 tox 2: NIH/3T3 fibroblast cytotoxicity, confirmation, cytotoxicity control, cell-based, cherry-pick, single point, set 2; inhibition, % at 24.9 µM; NIH/3T3 viability, CellTiter-Glo ATP luminescence, 90 h; shares compounds with T cruzi growth-1; 5,600 tested, 56% active;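 active means mean loss of cell viability signal at or above a set limit, and enough replicates individually reaching it; inconclusive means meets only the mean limit or only the replicate share; inactive means meets neither condition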;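 further: 0% = median of neutral control wells and 100% = median of positive control wells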
# Active calls of the source: *; ? = inconclusive; / = no result given; ! = repeats disagree.
SMILES,Pf Dd2 growth,T cruzi growth-1,KDM4C inh,IDH1 R132H inh,T cruzi growth-2,T cruzi growth-3,3T3 cytotox,NIH3T3 tox 2
CN(CCO)c1ccc(/C=N/NC(=O)c2ccccn2)cc1,/,/,/,-0.2,/,/,/,/
CC(=O)c1cccc(NC(=O)NCc2cnn(C)c2)c1,/,/,/,-0.1,/,/,/,/
C[C@@H]1CN([C@@H](C)CO)C(=O)CCCn2cc(nn2)CO[C@H]1CN(C)Cc1ccc(Cl)c(Cl)c1,8.4,135.1*,0.6,-2.9,77.2,73.8,-30.0,0.1
COc1ccc(CN(C)C[C@@H]2OCCCC[C@H](C)Oc3ccc(NS(=O)(=O)c4ccc(Cl)cc4)cc3C(=O)N([C@@H](C)CO)C[C@H]2C)cc1,-44.3,?,-0.9,/,100.2*,76.0,20.7,103.5*
COc1ccccc1-c1ccc2c(c1)O[C@H](CN(C)C)[C@@H](C)CN([C@@H](C)CO)S2(=O)=O,-6.9,106.2*,-0.7,-0.5,97.6*,35.5,13.2,46.4*
CNC[C@H]1Oc2cc(C#Cc3ccc(OC)cc3)ccc2S(=O)(=O)N([C@H](C)CO)C[C@@H]1C,-85.7*,109.3*,-1.0,-3.3,98.2*,?,38.6*,105.3*
COCC(=O)N1CC2(C1)CN(Cc1cc(F)ccc1F)[C@@H](CO)c1[nH]c3cc(OC)ccc3c12,-70.8,/,0.1,/,/,/,/,/
COc1cccc(S(=O)(=O)N(C)C[C@@H]2OCc3cn(nn3)CCCC(=O)N([C@@H](C)CO)C[C@H]2C)c1,5.4,?,-0.1,-1.3,93.5,3.6,7.4,14.9
CC1=CC(C)(C)Nc2ccc(OC(=O)CN3C(=O)c4cccc([N+](=O)[O-])c4C3=O)cc21,/,/,/,0.2,/,/,/,/
C[C@@H](O)C#Cc1ccc([C@H]2[C@H]3CN(S(=O)(=O)Cc4ccccc4)CCCCN3[C@H]2CO)cc1,-8.8,43.9,0.4,/,/,/,/,/
O=C(C[C@@H]1CC[C@@H]2[C@H](COC[C@@H](O)CN2Cc2nccs2)O1)N1CCC(Cc2ccccc2)CC1,/,164.8*,-0.2,/,84.0,32.1,17.8,17.5
C=C1CCC(C)C(C)(CCC2=CC(=O)OC2O)C/C=C\C=C/1C(=O)O (stereo unspecified),/,/,/,0.5,/,/,/,/
Cc1ccccc1-c1ccc([C@H]2[C@H](CO)N3CCCCN(C(=O)CN4CCOCC4)C[C@@H]23)cc1,-3.5,101.5*,-0.8,/,87.5,69.7,14.1,23.5
Cc1ccc(-c2ccc([C@@H]3[C@H]4CN(C(=O)c5ccc(F)cc5)CCCCN4[C@H]3CO)cc2)cc1,7.5,110.9*,1.6,/,103.1*,65.9,31.9,84.6*
COc1ccc([C@H]2OC[C@H]3[C@@H]2CO[C@@H]3c2ccc(O[C@@H]3O[C@H](CO)C(O)[C@H](O)[C@H]3O)c(OC)c2)cc1OC (stereo partly specified),/,/,/,0.3,/,/,/,/
COc1ccc(/C=N/NC(=O)c2cccc(C(=O)NO)c2)cc1,/,/,/,-0.7,/,/,/,/
COc1ccc(N(C(C)C(=O)Nc2ccc(Br)cc2F)S(C)(=O)=O)cc1 (stereo unspecified),/,/,/,-0.1,/,/,/,/
COCC#Cc1ccc([C@@H]2[C@H]3CN(Cc4cncnc4)CCCCN3[C@H]2CO)cc1,-20.8,67.7,0.5,/,/,/,/,/
O=C(NO)c1cccc(C(=O)N/N=C/c2cccc(OCCO)c2)c1,/,/,/,-0.2,/,/,/,/
CC(=O)Nc1c(O)nc(SCC(=O)N(c2ccccc2)c2ccccc2)[nH]c1=O,/,/,/,-0.1,/,/,/,/
CCCOc1ccc(C2C(C(=O)Nc3ccccc3OC)=C(C)Nc3ncnn32)cc1OC (stereo unspecified),/,/,/,-1.0,/,/,/,/
COc1cc(F)ccc1S(=O)(=O)NC1CC(C)(C)NC(C)(C)C1,/,/,/,0.1,/,/,/,/
COc1ccc(S(=O)(=O)N(C)C[C@H]2OCCCC[C@H](C)Oc3ccc(NS(=O)(=O)c4ccc(C)cc4)cc3C(=O)N([C@@H](C)CO)C[C@@H]2C)cc1,-68.3,?,0.5,-6.7,100.7*,77.7,6.6,-1.8
COc1ccc(CCNC(=O)c2cc3cc(Br)cc(OC)c3oc2=O)cc1OC,/,/,/,0.1,/,/,/,/
N#C[C@H]1[C@@H](c2ccc(/C=C/c3ccccc3)cc2)[C@@H](CO)N1C(=O)C1CCCCC1,-25.1,97.9*,-1.4,/,96.3*,?,14.9,90.2*
SMILES,Pf Dd2 growth,T cruzi growth-1,KDM4C inh,IDH1 R132H inh,T cruzi growth-2,T cruzi growth-3,3T3 cytotox,NIH3T3 tox 2
CSc1cccc(NC(=O)CSc2nnc(-c3ccc(Br)cc3)n2C)c1,/,/,/,0.1,/,/,/,/
CN1c2ccc(-c3ccc(C#N)cc3)cc2[C@@H]2[C@@H](CCN2C(=O)c2cccc(F)c2)[C@H]1CO,25.0,?,1.3,/,109.6*,103.1*,25.0,81.5*
CN(C)CC(=O)N1CCCCN2[C@H](CO)[C@@H](c3ccc(/C=C/c4ccccc4)cc3)[C@@H]2C1,-17.2,-21.1,-1.8,/,/,/,/,/
O=C(C[C@@H]1CC[C@@H]2[C@H](COC[C@@H](O)CN2C(=O)Nc2cccc(Cl)c2)O1)NCc1ccccc1F,-4.7,122.7*,-0.6,/,97.3*,18.1,-5.1,38.4*
CC(C)C#Cc1ccc([C@H]2[C@H](C#N)N(C(=O)C3CCC3)[C@H]2CO)cc1,-19.6,96.5*,-3.4,/,107.9*,30.7,0.2,5.9
C/C=C/c1ccc2c(c1)O[C@H](CN(C)S(=O)(=O)c1ccccc1OC)[C@H](C)CN([C@@H](C)CO)S2(=O)=O,/,24.0,-2.1,2.0,/,/,/,/
Cc1cccc(-c2ccc([C@H]3[C@@H](CO)N4CCCCN(C(=O)c5ccncc5)C[C@H]34)cc2)c1,22.9,?,-1.6,/,104.7*,94.7,11.7,24.5*
C[C@H](CO)N1C[C@H](C)[C@H](CN(C)C(=O)c2ccc(N3CCN(C)CC3)cc2)OCc2cn(nn2)CCCC1=O,10.8,?,1.9,0.2,-57.2,-15.0,-15.7,-12.0
O=C(c1ccccc1)N1CC[C@@H]2[C@H]1c1cc(-c3ccccc3F)ccc1N[C@@H]2CO,-25.7,109.9*,8.2,/,99.8*,83.1,20.8,30.4*
